ChEMBL document CHEMBL1134834, “Quinoxalinylethylpyridylthioureas (QXPTs) as potent non-nucleoside HIV-1 reverse transcriptase (RT) inhibitors. Further SAR studies and identification of a novel orally bioavailable hydrazine-based antiviral agent” (J Med Chem, 2001)
Calls of active or inactive are those of the source. No cut-off for these calls is given here.

Legend:
CEM-SS [1] = test: Concentration which produces a 50% survival of HIV-1 infected cells relative to uninfected control CEM-SS cells (in vitro anti-HIV activity); assay type: functional, cell-based; details: Homo sapiens
Method in brief: (§1)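 CEM-SS T4 lymphocytes infected with wild-type HIV-1. Protection from virus-induced cell death is scored against an AZT-treated positive control run under identical conditions. […] SI = IC50/EC50.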

CEM-SS [2] = test: (§2) Concentration which results in 50% survival of uninfected untreated control CEM-SS cells (cytotoxicity of the compound); assay type: cell-based; details: Homo sapiens
[3] = target: Human immunodeficiency virus type 1 protease (Human immunodeficiency virus 1) (UniProt Q72874); test: Inhibition of HIV-1 Mutant HIV-1 RT enzymes containing the single amino acid substitution K103N; NA means Not active
Method in brief: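 Template poly(rA)oligo(dT) 10:1 (0.3 µM 3′-OH ends) with 10 µM [3H]-dTTP, 37 °C. TCA-precipitable radioactivity counted. Ki from Lineweaver-Burk and Dixon plots, inhibitor 0.2-5 Ki, triplicate.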

[4] = Selectivity index was determined in CEM-SS cells; assay type: functional; method in brief: as §1
NIH3T3 [5] = test: cytotoxicity on 3T3 fibroblasts (3T3F) murine cell line (O.D.=0.131+/-0.014); assay type: functional; details: Mus musculus, read-out: TC50 (the source's name)
C8166 [6] = test: Synergistic antiviral activity with AZT (DDI), against HIV-IIIB in C8166 cells; assay type: functional, cell-based; details: Homo sapiens
Method in brief: (§3)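 C8166 cells infected with HIV-IIIB and treated with compound combined with AZT (or DDI). Combination index calculated by the Chou-Talalay multiple drug effect analysis under both mutually exclusive and mutually nonexclusive assumptions.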

C8166 [7] = test: Concentration which results in 50% survival of uninfected untreated control C8166 cells (cytotoxicity of the compound); assay type: functional, cell-based; details: Homo sapiens
Method in brief: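 Toxicity in uninfected C8166 cells by MTT reduction to formazan, read spectrophotometrically.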

C8166 [8] = test: Antiviral activity alone against HIV-IIIB in C8166 cells; assay type: functional, cell-based; details: Homo sapiens
Method in brief: (§4)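 C8166 CD4+ T-cell line (HTLV-I genome, only tat expressed) acutely infected with lymphocytotropic HIV-1 IIIB. […] Read-out is HIV-p24 antigen in supernatants. AZT positive control was run at the same time. SI = IC50/EC50.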

[9] = test system: Human immunodeficiency virus 1; test: Concentration which produces a 50% survival of HIV-1 infected cells relative to uninfected control C8166 cells; assay type: functional, organism-based; details: Human immunodeficiency virus 1, C8166
C8166 [10] = test: Synergistic antiviral activity of AZT (DDI) with the compound, against HIV-IIIB in C8166 cells; assay type: functional, cell-based; details: Homo sapiens; method in brief: as §3
Daudi [11] = test: cytotoxicity on Daudi Human(DH) cell line (O.D.=0.129+/-0.018); assay type: functional; details: read-out: TC50 (the source's name)
[12] = test system: Human immunodeficiency virus 1; test: Inhibition of HIV-1-p24 antigen production in monocyte-macrophages (in vitro anti-HIV-1 activity); assay type: functional, organism-based
Method in brief: (§5)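 Macrophages from adherent PBMC (10^6/mL, RPMI-1640 with 20% heat-inactivated FCS), 10^5 per well, >95% pure, infected with monocytotropic HTLV-III Ba-L. Antiviral activity read 14 days after infection. […] SI = IC50/EC50. AZT control run in parallel.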

Mus musculus [13] = species on record: Mus musculus; test: cytotoxicity on NSO murine cell line (O.D.=0.125+/-0.015); assay type: functional; details: read-out: TC50 (the source's name)
[14] = target: T1, Human immunodeficiency virus type 1 reverse transcriptase (Human immunodeficiency virus 1, UniProt Q72547); test: Inhibition of HIV-1 Mutant HIV-1 RT enzymes containing the single amino acid substitution […]
[15] = target: Human immunodeficiency virus type 1 reverse transcriptase (Human immunodeficiency virus 1, UniProt Q72547, V106A); test: Inhibition of HIV-1 Mutant HIV-1 RT enzymes containing the single amino acid substitution V106A
[16] = target: Human immunodeficiency virus type 1 reverse transcriptase (Human immunodeficiency virus 1, UniProt Q72547, Y181I); test: Inhibition of HIV-1 Mutant HIV-1 RT enzymes containing the single amino acid substitution Y181I
[17] = target: Human immunodeficiency virus type 1 reverse transcriptase (Human immunodeficiency virus 1, UniProt Q72547, Y188L); test: Inhibition of HIV-1 Mutant HIV-1 RT enzymes containing the single amino acid substitution Y188L
[18] = target: T1, Human immunodeficiency virus type 1 reverse transcriptase; test: Inhibition of HIV-1 wild-type RT
[19] = Selectivity index between IC50 of HIV-1-p24 and EC50 of HIV-1-p24 (IC50/EC50); assay type: functional; method in brief: as §5
[20] = Selectivity index (IC50/EC50) was determined in C8166 cells; assay type: functional
[21] = test system: Human immunodeficiency virus 1; test: Inhibition of HIV-1-p24 antigen production in monocyte-macrophages (cytotoxicity of the compound); assay type: organism-based; method in brief: as §5
[22] = cytotoxicity on normal human lymphocytes(HL) (O.D.=0.114+/-0.01); details: read-out: TC50 (the source's name)
[23] = Selectivity index (IC50/EC50) was determined in CEM-SS cells; assay type: functional
Method in brief: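 CEM-SS (T4 lymphocyte) cells infected with wild-type HIV-1 were scored for protection from virus-induced cell death. […] SI = IC50/EC50. An AZT-treated positive control was run in parallel under identical conditions.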

[24] = target: Human immunodeficiency virus type 1 reverse transcriptase (Human immunodeficiency virus 1, UniProt Q72547, K103N); test: Inhibition of HIV-1 Mutant HIV-1 RT enzymes containing the single amino acid substitution K103N
NIH3T3 [25] = test: Cytotoxicity on 3T3 fibroblasts (3T3F) murine cell line (O.D.=0.131+/-0.014); assay type: functional; details: Mus musculus, read-out: TC50 (the source's name)
CEM-SS [26] = test: as §2; assay type: functional, cell-based; details: Homo sapiens, read-out: IC50 (the source's name)
Daudi [27] = test: Cytotoxicity on Daudi Human(DH) cell line (O.D.=0.129+/-0.018); assay type: functional; details: read-out: TC50 (the source's name)
Mus musculus [28] = species on record: Mus musculus; test: Cytotoxicity on NSO murine cell line (O.D.=0.125+/-0.015); assay type: functional; details: read-out: TC50 (the source's name)
[29] = Cytotoxicity on normal human lymphocytes(HL) (O.D.=0.114+/-0.01); assay type: functional; details: read-out: TC50 (the source's name)
[30] = Selectivity index was determined in C8166 cells; assay type: functional; method in brief: as §4

| Structure (SMILES) | EC50 (CEM-SS [1]) | IC50 (CEM-SS [2]) | SI [4] | EC50 (C8166 [6]) | IC50 (C8166 [7]) | EC50 (C8166 [8]) | EC50 [9] | EC50 (C8166 [10]) | EC50 [12] | Ki [14] | Ki [15] | Ki [16] | Ki [17] | Ki [18] | SI [19] | IC50 [21] | Ki [24] | CC50 (NIH3T3 [25]) | CC50 (CEM-SS [26]) | CC50 (Daudi [27]) | also measured |
| --- | --- | --- | --- | --- | --- | --- | --- | --- | --- | --- | --- | --- | --- | --- | --- | --- | --- | --- | --- | --- | --- |
| O=c1c2cccn2c2c(F)cc(F)cc2n1CC/N=C(\S)Nc1ccc(Br)cn1 | 0.085 µM | > 2 µM | >23 | – | – | – | – | – | – | – | – | – | – | – | – | – | – | – | – | – | NA [3]: inactive |
| O=c1c2cccn2c2ccc(F)cc2n1CC/N=C(\S)Nc1ccc(Br)cn1 | 0.063 µM | > 200 µM | – | 0.057 µM | 15 µM | 0.066 µM | 0.032 µM | 0.085 µM | 0.004 µM | 0.7 µM | 0.04 µM | 1 µM | 1.2 µM | 0.029 µM | 12200 | 49 µM | 0.65 µM | – | – | – | CC50 (NIH3T3 [5]): 20 µM; CC50 (Daudi [11]): 19 µM; CC50 (Mus musculus [13]): 20 µM; SI [20]: 468; CC50 [22]: 20 µM; SI [23]: >3170 |
| O=c1c2cccn2c2cccc(F)c2n1CC/N=C(\S)Nc1ccc(Br)cn1 | 0.00047 µM | – | >43 | 0.002 µM | 200 µM | 0.025 µM | 0.025 µM | 0.003 µM | 0.002 µM | 0.17 µM | 0.015 µM | 0.2 µM | 0.2 µM | 0.009 µM | 8800 | 17 µM | 0.16 µM | 1000 µM | > 0.02 µM | 1000 µM | CC50 (Mus musculus [28]): 1000 µM; CC50 [29]: 960 µM; SI [30]: 7990 |
| O=c1c2nccn2c2ccccc2n1CCNC(=S)Nc1ccc(Br)cn1 | 0.013 µM | – | >150 | 0.46 µM | 88 µM | 0.588 µM | 0.32 µM | 0.066 µM | – | 1 µM | 0.35 µM | 1.4 µM | 5 µM | 0.25 µM | – | – | 0.24 µM | 690 µM | > 2 µM | 680 µM | CC50 (Mus musculus [28]): 680 µM; CC50 [29]: 670 µM; SI [30]: 275 |
